Test results from ChEMBL document CHEMBL2203265, “Discovery of tetrahydropyridopyrimidine phosphodiesterase 10A inhibitors for the treatment of schizophrenia” (Bioorg Med Chem Lett, 2012).
Activity calls are given as the source filed them. No cut-off for these calls is given here.

What was measured:
[1] = target: cAMP and cAMP-inhibited cGMP 3',5'-cyclic phosphodiesterase 10A (Homo sapiens, UniProt Q9Y233); assay: Inhibition of PDE10A
[2] = Solubility of the compound at pH 7; assay type: physicochemical; conditions: buffer
[3] = Plasma clearance in rat; assay type: ADME, organism-based
[4] = Clearance in dog; assay type: ADME, organism-based, Canis lupus familiaris; conditions: in vivo
[5] = Clearance in rat; assay type: ADME, organism-based; conditions: in vivo
Rattus norvegicus [6] = assay: Antipsychotic activity in rat assessed as inhibition of MK801-induced hyperlocomotion at 4.5 mg/kg, po; assay type: functional, organism-based; design: dose 4.5 mg/kg
Procedure, shortened: (§1)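 Oral dosing in rats challenged with the psychostimulant MK-801. Locomotor activity is scored against vehicle-only animals and against animals given MK-801 alone.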

[7] = Plasma concentration in rat at 4.5 mg/kg, po at 2 hrs; assay type: ADME, organism-based; design: dose 4.5 mg/kg, route oral
Procedure, shortened: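 Plasma drug concentration is sampled 2 h after oral dosing in the rat hyperlocomotion study.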

Rattus norvegicus [8] = assay: Antipsychotic activity in po dosed rat assessed as inhibition of MK801-induced hyperlocomotion; assay type: functional, organism-based; procedure, shortened: as §1
Rattus norvegicus [9] = assay: Toxicity in rat assessed as increase in prolactin level up to 1.5 mg/kg, po; assay type: organism-based; design: dose 1.5 mg/kg, route oral; conditions: in vivo
Procedure, shortened: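 Circulating prolactin is measured in rats after oral administration, with haloperidol at 1.5 mg/kg as the control.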

Rattus norvegicus [10] = assay: Toxicity in rat assessed as induction of catalepsy up to 1.5 mg/kg, po; assay type: organism-based; design: dose 1.5 mg/kg, route oral; conditions: in vivo
Procedure, shortened: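 Catalepsy in rats is scored by fore-limb retraction (paw test) after oral administration, with haloperidol at 1.5 mg/kg as the control.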

Chain of cAMP and cAMP-inhibited cGMP 3',5'-cyclic phosphodiesterase 10A (Q9Y233 whole entry): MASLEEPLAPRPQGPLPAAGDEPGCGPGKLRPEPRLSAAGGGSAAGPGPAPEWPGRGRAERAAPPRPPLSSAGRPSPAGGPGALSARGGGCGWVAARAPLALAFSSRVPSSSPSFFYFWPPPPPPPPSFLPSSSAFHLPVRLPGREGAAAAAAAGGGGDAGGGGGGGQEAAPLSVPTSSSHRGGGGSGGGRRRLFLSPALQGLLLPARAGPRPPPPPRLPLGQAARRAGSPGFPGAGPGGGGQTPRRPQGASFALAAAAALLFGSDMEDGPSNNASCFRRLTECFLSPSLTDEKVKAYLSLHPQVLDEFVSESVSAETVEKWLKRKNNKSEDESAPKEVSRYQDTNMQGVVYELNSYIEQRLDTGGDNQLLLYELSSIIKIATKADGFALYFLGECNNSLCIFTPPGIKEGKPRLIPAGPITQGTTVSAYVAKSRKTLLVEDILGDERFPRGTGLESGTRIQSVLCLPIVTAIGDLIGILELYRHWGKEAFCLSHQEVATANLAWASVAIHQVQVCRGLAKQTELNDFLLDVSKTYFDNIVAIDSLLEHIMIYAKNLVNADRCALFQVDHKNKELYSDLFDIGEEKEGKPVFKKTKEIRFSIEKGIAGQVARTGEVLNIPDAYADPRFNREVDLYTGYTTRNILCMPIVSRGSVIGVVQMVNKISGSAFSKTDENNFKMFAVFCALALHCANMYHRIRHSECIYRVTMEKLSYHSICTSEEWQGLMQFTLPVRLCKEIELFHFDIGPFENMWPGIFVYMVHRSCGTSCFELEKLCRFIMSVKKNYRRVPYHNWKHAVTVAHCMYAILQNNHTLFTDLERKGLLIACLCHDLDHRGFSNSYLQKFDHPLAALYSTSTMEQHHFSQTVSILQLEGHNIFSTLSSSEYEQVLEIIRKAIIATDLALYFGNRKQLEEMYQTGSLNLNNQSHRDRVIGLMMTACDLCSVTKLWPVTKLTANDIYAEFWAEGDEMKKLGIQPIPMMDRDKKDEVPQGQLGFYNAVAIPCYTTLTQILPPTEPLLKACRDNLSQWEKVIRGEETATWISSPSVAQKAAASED

Structure (SMILES) | Ki [1] [nM] | solubility [2] [µM] | further results
CN(CCc1ccccn1)c1nc(-c2cccc(Br)c2)nc2c1CN(C(=O)Nc1ccccc1)CC2 | 991 | < 10 | –
CCc1cccc(NC(=O)N2CCc3nc(-c4cccnc4)nc(OC4CCN(C)CC4)c3C2)c1 | – | > 75 | clearance [3]: > 100 mL/min/kg
CC(C)Oc1nc(-c2ccncc2)nc2c1CN(C(=O)Nc1ccccc1)CC2 | 98 | > 75 | –
CN(CCc1ccccn1)c1nc(-c2ccccn2)nc2c1CN(C(=O)Nc1ccccc1)CC2 | 864 | > 75 | –
CN(CCc1ccccn1)c1nc(-c2ccncc2)nc2c1CN(C(=O)c1ccc(Cl)cc1)CC2 | 522 | > 75 | –
CN(CCc1ccccn1)c1nc(-c2ccncc2)nc2c1CN(C(=O)Nc1ccccc1)CC2 | 94 | > 75 | –
COCCOc1nc(-c2ccncc2)nc2c1CN(C(=O)Nc1ccccc1)CC2 | 135 | > 75 | –
Cc1ccc(-c2nc3c(c(OC(C)C)n2)CN(C(=O)Nc2cnccc2C)CC3)cn1 | 8 | – | –
CC(C)Oc1nc(-c2ccc(Cl)nc2)nc2c1CN(C(=O)c1cn(C)cn1)CC2.Cl | – | 69 | clearance [4]: 0.94 mL/min/kg; clearance [5]: 2.4 mL/min/kg; inhibition (Rattus norvegicus [6]): Active; concentration at 2 h [7]: 3000 nM; inhibition (Rattus norvegicus [8]): Dose-dependent effect
COc1ccc(NC(=O)N2CCc3nc(-c4ccncc4)nc(N(C)CCc4ccccn4)c3C2)cc1 | 122 | > 75 | –
Cc1nc2c(c(N(C)CCc3ccccn3)n1)CN(C(=O)Nc1ccccc1)CC2 | 4340 | – | –
CC(C)CC(=O)N1CCc2nc(-c3ccncc3)nc(N(C)CCc3ccccn3)c2C1 | 868 | > 75 | –
Cc1ccncc1NC(=O)N1CCc2nc(-c3ccc(F)nc3)nc(OC(C)C)c2C1 | 3 | – | –
CN(C)c1nc2c(c(N(C)CCc3ccccn3)n1)CN(C(=O)Nc1ccccc1)CC2 | 512 | – | –
CC(C)Oc1nc(-c2cccnc2)nc2c1CN(C(=O)Nc1ccccc1)CC2 | 17 | > 75 | –
O=C(CCCN1CCC(O)(c2ccc(Cl)cc2)CC1)c1ccc(F)cc1 [HALOPERIDOL] | – | – | Activity (Rattus norvegicus [9]): Toxic; Activity (Rattus norvegicus [10]): Toxic
